Compound activity: PubChem BioAssay, Broad Institute
PvdQ acylase = P. aeruginosa PvdQ acylase inhibitors, primary screen, biochemical, fluorescence, plate reader and imaging, single point | purified PvdQ acylase | inhibition, % at 10 µM | 340,000 tested, 0.063% active | AID 488965, 2010; in the data active = inhibition above about 30%, passing the limit was not always enough
T cruzi repl = inhibitors of intracellular T. cruzi growth, primary screen, luminescence, NIH3T3 host cells; 300,000 tested, 1.4% active; inhibition, % (concentration not given with the values); T. cruzi beta-gal in NIH3T3, 90 h; AID 1885, 2009;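 active = mean inhibition across valid replicates above about 55%, limit read from the data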;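 also: signal also drops with host cell toxicity which is not excluded here; higher percent means less beta-gal luminescence so fewer parasites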
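Test system: β-gal T. cruzi (Tulahuen C4) inside NIH/3T3 cells / Quantity: 5,000 cells/well / Measured by: luminescence from GalScreen with 0.05% NP40, read after 60 min / Medium: DMEM plus 2% FBS / Measure: parasite load inhibition, % / Reagent: Tulahuen C4 trypomastigotes, 5000/well / Schedule: co-culture of at least 90 h after 3 h attachment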
CaV13 ICDI inh = Disruptors of the CACNA1D IQ motif to Ca2+-dependent inactivation inhibitor domain association, primary screening, Förster resonance energy transfer in intact living … | HEK cells, CFP/YFP FRET ICDI-IQ, plate reader, 10 min; percent FRET-ratio fall versus neutral wells | inhibition, % at 12.3 µM | 340,000 tested, 0.098% active | AID 743397;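 active = mean replicate inhibition of at least 30% and at least 1% of replicates passing that level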
N-glyco inh = increase of ERlucT glycosylation luciferase signal, primary screen, N-linked glycosylation inhibitor project, D54 ERlucT cells, luminescence, set 2. reporter increase, % at 12.5 µM. 360,000 tested, 0.23% active. D54 ERlucT glycosylation luciferase reporter, 24 h; percent of 100 nM tunicamycin response;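 active = mean luciferase reporter signal, scaled so untreated is 0 and the glycosylation-blocking control 100, at or above a set limit in every replicate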;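 also: luciferase carries N-glycosylation sites so blocking glycosylation raises the light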
PfHsp90 set2 = growth inhibition of PfHsp90-expressing yeast, primary screen, antimalarial PfHsp90 inhibitor project, S. cerevisiae, BacTiter-Glo luminescence, single point, set 2; 310,000 tested, 0.32% active; inhibition, % at 9.4 µM; AID 504621, 2011; BacTiter-Glo ATP, 48 h; yeast lacking PDR1 and PDR3 efflux regulators;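 active = every replicate shows inhibition above about 80%, whatever the replicate mean, limit read from the data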
HSF1 activator = HSF-1 activators, primary screen, NIH3T3-HGL cells, MG132 stress, luminescence, single point. AID 504408, 2011. activation, % at 9 µM. NIH3T3-HGL HSF-1 luciferase reporter, 8 h; 100% = twice DMSO control signal. 300,000 tested, 1.7% active;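 active = mean replicate activation of at least 50% with a set share of replicates each reaching 50%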
Of the large screens only hits and unclear results are named; the others gave an inactive call. Only some compounds are listed: those with a hit (about 3% of all), similar ones and a draw of the others.

CC(C)[C@@H](C)/C=C/[C@@H](C)[C@H]1CC[C@@H]2[C@]1(C)CCC1[C@]23C=C[C@]2(C[C@@H](O)CC[C@]12C)N(c1ccc(Br)cn1)O3 (some centres undefined)	none (no result: PvdQ acylase, T cruzi repl, N-glyco inh, PfHsp90 set2, HSF1 activator)
COc1cc(C(=O)NCCCNc2nc3c(C)cc(C)cc3cc2C#N)cc(OC)c1OC	CaV13 ICDI inh 59
CCn1c(NC(=O)c2ccccc2)nc2ccccc21	none
CCOC(=O)c1cc2c(=O)n3ccccc3nc2n(Cc2ccco2)c1=NC(=O)c1ccccc1OC	HSF1 activator 100.3
O=C(Nc1cccc([N+](=O)[O-])c1)Nc1ccc2c(c1)CCC2	T cruzi repl 57.0
N#C/C(=C/c1cn(-c2ccccc2)nc1-c1cccc(OCc2ccccc2)c1)C(=O)NCCCn1ccnc1	T cruzi repl 60.2
COc1ccc(C/C(N)=N/OC(=O)c2cccs2)cc1	none
CCOCCCNCc1ccc(OC)c(OC)c1	none
Nc1ccc2nc(-c3ccccc3)c(-c3ccccc3)nc2c1	N-glyco inh 33
CCN(C(=O)CSc1nnnn1C)C1CCS(=O)(=O)C1 (centres undefined)	none (no result: T cruzi repl, HSF1 activator)
Cc1ccc2c(Cn3ccnc3)cc(=O)oc2c1C	none
O=C(NC(C(=O)c1ccccc1)N1CCCCC1)c1ccccc1 (centres undefined)	HSF1 activator 81.9 (no result: CaV13 ICDI inh, PfHsp90 set2)
CCCn1c(NC(=O)c2ccc(F)cc2)nc2ccccc21	T cruzi repl 83.8 (no result: PfHsp90 set2)
COc1ccc(NC(=O)c2[nH]c(C)c(C(C)=O)c2C)cc1S(=O)(=O)Nc1ccc(Br)cc1	T cruzi repl 56, HSF1 activator 89
O=c1[nH]c2ccccc2cc1CN(Cc1cccnc1)S(=O)(=O)c1ccc(Cl)cc1	none
CCN(CCCNC(=O)CNC(=O)c1nn(-c2ccc(OC)cc2OC)c(=O)c2ccccc12)c1cccc(C)c1	HSF1 activator 60.6
Clc1ccc(C2=Nn3c(nnc3-c3n[nH]c4c3CCC4)SC2)cc1Cl	N-glyco inh 81
Cc1ccc(C)c(CNC(=O)Nc2ccccc2)c1	HSF1 activator 57.3
CC12COC3(C(=O)Nc4ccccc4)CC1CCC32C (centres undefined)	none
Cc1ccc(-c2cc(C(F)F)n3ncc(C(=O)N4CCCCC4c4cccnc4)c3n2)cc1 (centres undefined)	T cruzi repl 62.7
O=C(NC1CCCCC1)c1nn2c(C(F)(F)F)cc(-c3ccco3)nc2c1Br	none
COC(=O)C1=C(C)N(Cc2cccc(C(F)(F)F)c2)C(=NCC2CC2)NC1c1cccc(F)c1 (centres undefined)	none (no result: PvdQ acylase, T cruzi repl, N-glyco inh, PfHsp90 set2, HSF1 activator)
Cc1nn(-c2ccccc2)c(C)c1-c1ccccc1O	none
CCCCn1c(NCc2ccccc2NS(=O)(=O)c2ccc(C)cc2)nc2ccccc21	T cruzi repl 57.1
CCCCc1c(-c2ccccc2OC)ncn1Cc1ccc(F)cc1F	none (no result: PvdQ acylase, T cruzi repl, N-glyco inh, PfHsp90 set2, HSF1 activator)
Cc1cccc(C)c1NC(=O)c1ccc([N+](=O)[O-])s1	HSF1 activator inconclusive
Cc1ccc(Cc2cnc(N3C(=N)SC(C)C3=O)s2)cc1 (centres undefined)	none (no result: PfHsp90 set2)
O=C(Nc1ccc([N+](=O)[O-])cc1)Nc1ccc2c(c1)OCCO2	HSF1 activator 64.1
COc1ccc(Cn2nnnc2C(CC(C)C)N2CCC(C(N)=O)CC2)cc1 (centres undefined)	CaV13 ICDI inh 43
CCOc1ncccc1C(=O)Nc1ccc2c(c1)OCO2	none (no result: PfHsp90 set2)
CCC(=O)Nc1ccc(NC(=O)c2ccco2)c(OC)c1	none
CCCNC(=O)C1(C)CCN(Cc2ccc(-c3ccccc3)o2)C1 (centres undefined)	none (no result: PvdQ acylase, T cruzi repl, PfHsp90 set2, HSF1 activator)
O=C(Nc1cccc(Cl)c1)Nc1csc([N+](=O)[O-])c1	T cruzi repl 63.8, HSF1 activator inconclusive
COc1ccc(CCN2C(=O)CSCC2(C)C(=O)Nc2ccc3c(c2)OCCO3)cc1OC (centres undefined)	none (no result: PvdQ acylase, T cruzi repl, N-glyco inh, PfHsp90 set2, HSF1 activator)
CCC(C)(C)NC(=O)C(c1cccc(OC)c1OC)N(Cc1ccc(OC)cc1)C(=O)CCC(=O)Nc1cc(C)on1 (centres undefined)	HSF1 activator 60
COc1nc(Cl)cn(-c2ccc(C)cc2)c1=O	none
Fc1ccc(-c2ccc3c(n2)CCCN3Cc2ccccc2C(F)(F)F)cc1	none (no result: PvdQ acylase, T cruzi repl, N-glyco inh, PfHsp90 set2, HSF1 activator)
COC(=O)Cn1cnc2c1c(=O)n(C)c(=O)n2C	none (no result: CaV13 ICDI inh)
O=C(c1ccccc1)c1ccc2nc(-c3ccco3)c(-c3ccco3)nc2c1	HSF1 activator 89
COc1cc2ccccc2cc1C(=O)Nc1ccc(Cc2ccncc2)cc1	T cruzi repl 62
Cc1ccc(Nc2ncc3c(n2)CC(C)CC3=O)c(C)c1 (centres undefined)	HSF1 activator 59.4
CC(=O)c1sc(NC(=O)c2ccco2)nc1-c1ccccc1	none (no result: CaV13 ICDI inh)
COC(=O)c1ccc(C2Nc3cccc4cccc(c34)N2)cc1	T cruzi repl 67
O=C(NC1CCCCC1)C(c1ccccc1)N1CCc2ccccc21 (centres undefined)	none
CCC(=O)NCCCNc1nc2c(C)cccc2cc1C#N	CaV13 ICDI inh 46
COc1cc2c(cc1OC)C(=O)N1[C@H]3c4ccccc4OC[C@@H]3[C@H](c3ccccc3)[C@]1(C)C(=O)N2	N-glyco inh 41.1, PfHsp90 set2 86.3 (no result: T cruzi repl, HSF1 activator)
Nn1c(SC/C=C/c2ccccc2)nnc1-c1ccncc1	none
COC(=O)[C@]12C[C@H](CC(=O)N3CCC(c4ccccc4)CC3)C(=O)N(CCC3=CCCCC3)C1=C[C@H](COCc1ccccc1)O[C@@H]2C	none (no result: PvdQ acylase, T cruzi repl, N-glyco inh, PfHsp90 set2, HSF1 activator)
CC1CCCC(C)N1S(=O)(=O)c1ccc(S(=O)(=O)NCCc2ccncc2)cc1 (centres undefined)	T cruzi repl 56.7
